ChEMBL document CHEMBL1149071, “Lignans from the wood of Abies pinsapo” (J Nat Prod, 1994)
Active and inactive are the calls of the source. The calls are words filed in the database; no cut-off is given here.

Columns and labels:
Format in all cases: functional, organism-based
Aspergillus niger = experiment: Antifungal ativity against Aspergillus niger CECT 2089
Procedure, shortened: (§1)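 Disk diffusion on brain-heart agar plates inoculated with 0.1 ml of 8 h-old fungal cultures grown in CM medium (1% glucose, 0.5% yeast extract, 0.5% malt extract). 5-mm paper disks carrying 1 mg of sample were applied. Plates were held 2 h at 4° for diffusion, then incubated at 28°. Growth-inhibition halo (mm) was read at 18 h.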

Penicillium = experiment: Antifungal ativity against Penicillium; procedure, shortened: as §1
Human alphaherpesvirus 1 = experiment: Antiviral activity against HSV1 at 40 ug/ml
[1] = test system: Vesicular stomatitis virus; experiment: Antiviral activity against VSV at 40 ug/ml

Row | SMILES | Activity (Aspergillus niger) | Growth-inhibition halo (Penicillium) | Activity (Human alphaherpesvirus 1) | Activity [1]
1 | COc1cc(C[C@H]2COC(O)[C@@H]2Cc2ccc(O)c(OC)c2)ccc1O (some centres undefined) | inactive | inactive | inactive | inactive
2 | COc1cc([C@H]2OC[C@H]([C@@H](OC(C)=O)c3ccc(OC(C)=O)c(OC)c3)[C@@H]2COC(C)=O)ccc1OC(C)=O |  |  | inactive | inactive
3 | COc1cc([C@H]2OC[C@H]([C@H](OC(C)=O)c3ccc(OC(C)=O)c(OC)c3)[C@@H]2COC(C)=O)ccc1OC(C)=O |  |  | inactive | inactive
4 | COc1cc(C[C@H]2[C@H](OC(C)=O)OC[C@@H]2[C@H](OC(C)=O)c2ccc(OC(C)=O)c(OC)c2)ccc1OC(C)=O |  |  | inactive | inactive
5 | COc1cc(C[C@H]2[C@H](OC(C)=O)O[C@H](c3ccc(OC(C)=O)c(OC)c3)[C@H]2COC(C)=O)ccc1OC(C)=O |  |  | inactive | inactive
6 | COc1cc(C[C@H](COC(C)=O)Oc2ccc(C[C@@H]3[C@@H](Cc4ccc(OC(C)=O)c(OC)c4)CO[C@H]3OC(C)=O)cc2OC)ccc1OC(C)=O |  |  | inactive | inactive
7 | COc1cc(C[C@H](CO)Oc2ccc(C[C@H]3C(=O)OC[C@@H]3Cc3ccc(O)c(OC)c3)cc2OC)ccc1O | inactive | inactive |  | 
8 | COc1cc(C[C@H]2COC(=O)[C@@H]2Cc2ccc(O)c(OC)c2)ccc1O | inactive | inactive | inactive | inactive
9 | COc1cc(C[C@H]2CO[C@H](c3ccc(O)c(OC)c3)[C@H]2CO)ccc1O | inactive | inactive | inactive | inactive
